# Measured values taken from ChEMBL document CHEMBL1142957, “Total structure and inhibition of tumor cell proliferation of laxaphycins” (J Med Chem, 2007).
# Tests used:
# [1] = system: CCRF-CEM; experiment: Ratio of IC50 for teniposide-resistant CEM/VM1 cells over IC50 for drug-sensitive CCRF-CEM cells; assay type: functional, Homo sapiens
# [2] = system: CCRF-CEM; experiment: Ratio of IC50 for vinblastine-resistant CEM/VLB100 cells over IC50 for drug-sensitive CCRF-CEM cells; assay type: functional, Homo sapiens
# [3] = system: CCRF-CEM; experiment: Cytotoxicity against drug-sensitive CCRF-CEM cells after 72 hrs; assay type: cell-based; details: Homo sapiens
# Outline: (§1)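 Leukemic lymphoblasts (parent CCRF-CEM, Pgp-overexpressing CEM/VLB100, topo II-altered CEM/VM-1) grown in RPMI 1640 with 10% FCS and antibiotics, 37 °C, 5% CO2. Serial dilutions in medium added to 2 × 10⁵ cells/mL for 3 days, medium not renewed. Survivors counted on a Coulter counter. Triplicate, averaged.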
# [4] = Cytotoxicity against teniposide-resistant CEM/VM1 cells after 72 hrs; assay type: cell-based; details: Homo sapiens, CEM-VM1, 72 h; outline: as §1
# [5] = Cytotoxicity against vinblastine-resistant CEM/VLB100 cells after 72 hrs; assay type: cell-based; details: Homo sapiens, CEM/VLB100, 72 h; outline: as §1
# [6] = system: CEM-VLB; experiment: Interaction index, ratio of IC50 for CEM/VLB100 cells in presence of 2 uM laxaphycin A/IC50 for CEM/VLB100 cells; assay type: functional, Homo sapiens
# [7] = system: CEM-VLB; experiment: Antiproliferative activity against vinblastine-resistant CEM/VLB100 after 72 hrs in presence of 2 uM laxaphycin A; assay type: functional, cell-based; details: Homo sapiens; outline: as §1
# [8] = Cytotoxicity against human […] cells after 48 hrs by RRT; assay type: cell-based
# Outline: (§2)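 Adherent lines in supplemented Glutamax MEM, 37 °C, 5% CO2. Seeded 5 × 10³ cells/well, adhered 16 h, then treated 48 h continuously, alone or in combination, in 0.5% DMSO (solvent control). Resazurin 25 µg/mL in MEM added, 1 h at 37 °C, fluorescence 530/590 nm. Survival = % of control after blank subtraction; IC50 from concentration–survival curve. Two independent assays in triplicate.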
# [9] = Cytotoxicity against human PA1 cells after 48 hrs by Hoechst 33342 assay; assay type: cell-based; details: pa-1, 48 h
# Outline: (§3)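 Adherent lines in Glutamax MEM with Earle's salts, FCS, vitamins, pyruvate, NEAA, glutamine, gentamycin. Seeded 5 × 10³ cells/well, adhered 16 h, then 48 h continuous exposure in 0.5% DMSO (solvent control). After resazurin read, cells PBS-rinsed and stored at −80 °C. Then thawed and given 30 µg/mL Hoechst 33342 in Tris pH 7.4/EDTA/NaCl buffer, 1 h at 37 °C, fluorescence 360/460 nm (DNA ∝ biomass). Two independent assays in triplicate, mean ± SD.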
# [10] = system: PC-3; experiment: Cytotoxicity against human androgen-resistant PC3 cells after 48 hrs by RRT; assay type: cell-based; details: PC-3, 48 h; outline: as §2
# [11] = Cytotoxicity against human PA1 cells after 48 hrs by RRT; assay type: cell-based; details: pa-1, 48 h; outline: as §2
# [12] = system: CEM-VLB; experiment: Interaction index, ratio of IC50 for CEM/VLB100 cells in presence of 0.4 uM laxaphycin A/IC50 for CEM/VLB100 cells; assay type: functional, Homo sapiens
# [13] = system: CEM-VM1; experiment: Antiproliferative activity against teniposide-resistant CEM/VM1 after 72 hrs in presence of 0.2 uM laxaphycin A; assay type: functional, cell-based; details: Homo sapiens, CEM-VM1, 72 h; outline: as §1
# [14] = system: CEM-VLB; experiment: Interaction index, ratio of IC50 for CEM/VLB100 cells in presence of 1 uM laxaphycin A/IC50 for CEM/VLB100 cells; assay type: functional, Homo sapiens
# [15] = system: CCRF-CEM; experiment: Antiproliferative activity against drug-sensitive CCRF-CEM cells after 72 hrs in presence of 2 uM laxaphycin A; assay type: functional, cell-based; details: Homo sapiens; outline: as §1
# [16] = system: CCRF-CEM; experiment: Antiproliferative activity against drug-sensitive CCRF-CEM cells after 72 hrs in presence of 1 uM laxaphycin A; assay type: functional, cell-based; details: Homo sapiens; outline: as §1
# [17] = system: CEM-VM1; experiment: Interaction index, ratio of IC50 for CEM/VM1 cells in presence of 2 uM laxaphycin A/IC50 for CEM/VM1 cells; assay type: functional, Homo sapiens
# [18] = Cytotoxicity against human M4Beu cells after 48 hrs by Hoechst 33342 assay; assay type: cell-based; outline: as §3
# [19] = system: CEM-VLB; experiment: Interaction index, ratio of IC50 for CEM/VLB100 cells in presence of 0.2 uM laxaphycin A/IC50 for CEM/VLB100 cells; assay type: functional, Homo sapiens
# [20] = system: L929; experiment: Cytotoxicity against mouse L929 cells after 48 hrs by RRT; assay type: cell-based; details: l929, 48 h; outline: as §2
# [21] = system: DLD-1; experiment: Cytotoxicity against human DLD1cells after 48 hrs by Hoechst 33342 assay; assay type: cell-based; details: dld-1, 48 h; outline: as §3
# [22] = system: DLD-1; experiment: Increase in cytotoxicity in human DLD1 cells at 2 uM after 48 hrs in presence of 1.5 uM laxaphycin A by RRT assay; assay type: cell-based; details: dld-1, 48 h; outline: as §2
# [23] = system: MCF7; experiment: Cytotoxicity against human MCF7 cells after 48 hrs by RRT; assay type: cell-based; details: MCF7, 48 h; outline: as §2
# [24] = system: CCRF-CEM; experiment: Interaction index, ratio of IC50 for CCRF-CEM cells in presence of 0.4 uM laxaphycin A/IC50 for CCRF-CEM cells; assay type: functional, Homo sapiens
# [25] = system: CCRF-CEM; experiment: Interaction index, ratio of IC50 for CCRF-CEM cells in presence of 0.2 uM laxaphycin A/IC50 for CCRF-CEM cells; assay type: functional, Homo sapiens
# [26] = Cytotoxicity against human fibroblasts after 48 hrs by Hoechst 33342 assay; assay type: cell-based; details: fibroblast; outline: as §3
# [27] = system: CEM-VLB; experiment: Antiproliferative activity against vinblastine-resistant CEM/VLB100 after 72 hrs in presence of 0.2 uM laxaphycin A; assay type: functional, cell-based; details: Homo sapiens; outline: as §1
# [28] = system: CCRF-CEM; experiment: Interaction index, ratio of IC50 for CCRF-CEM cells in presence of 1 uM laxaphycin A/IC50 for CCRF-CEM cells; assay type: functional, Homo sapiens
# [29] = system: CCRF-CEM; experiment: Antiproliferative activity against drug-sensitive CCRF-CEM cells after 72 hrs in presence of 0.2 uM laxaphycin A; assay type: functional, cell-based; details: Homo sapiens; outline: as §1
# [30] = Cytotoxicity against human M4Beu cells after 48 hrs by RRT; assay type: cell-based; outline: as §2
# [31] = system: PC-3; experiment: Cytotoxicity against human androgen-resistant PC3 cells after 48 hrs by Hoechst 33342 assay; assay type: cell-based; details: PC-3, 48 h; outline: as §3
# [32] = Cytotoxicity against human […] cells after 48 hrs by Hoechst 33342 assay; assay type: cell-based; outline: as §3
# [33] = system: MCF7; experiment: Cytotoxicity against human MCF7 cells after 48 hrs by Hoechst 33342 assay; assay type: cell-based; details: MCF7, 48 h; outline: as §3
# [34] = Cytotoxicity against human fibroblasts after 48 hrs by RRT; assay type: cell-based; details: fibroblast; outline: as §2
# [35] = system: DLD-1; experiment: Cytotoxicity against human DLD1cells after 48 hrs by RRT; assay type: cell-based; details: dld-1, 48 h; outline: as §2
# [36] = system: CEM-VM1; experiment: Interaction index, ratio of IC50 for CEM/VM1 cells in presence of 1 uM laxaphycin A/IC50 for CEM/VM1 cells; assay type: functional, Homo sapiens
# [37] = system: DLD-1; experiment: Survival of human DLD1 cells at 2 uM after 48 hrs by RRT assay; assay type: functional
# Outline: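 Adherent cells cultured in Glutamax Eagle's MEM with Earle's salts, fetal calf serum, vitamins, pyruvate, nonessential amino acids, glutamine and gentamycin at 37 °C, 5% CO2. Seeded 5 × 10³ cells/well, 16 h adhesion, then 48 h continuous exposure in 0.5% DMSO, alone or combined. Resazurin (25 µg/mL in MEM) added for 1 h at 37 °C, fluorescence 530/590 nm; survival as percentage of solvent controls after blank subtraction; two independent experiments in triplicate, averaged.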
# [38] = system: CEM-VLB; experiment: Antiproliferative activity against vinblastine-resistant CEM/VLB100 after 72 hrs in presence of 0.4 uM laxaphycin A; assay type: functional, cell-based; details: Homo sapiens; outline: as §1
# [39] = system: DLD-1; experiment: Increase in cytotoxicity in human DLD1 cells at 2 uM after 48 hrs in presence of 2 uM laxaphycin A by RRT assay; assay type: cell-based; details: dld-1, 48 h; outline: as §2
# [40] = system: CEM-VLB; experiment: Antiproliferative activity against vinblastine-resistant CEM/VLB100 after 72 hrs in presence of 1 uM laxaphycin A; assay type: functional, cell-based; details: Homo sapiens; outline: as §1
# [41] = system: CEM-VM1; experiment: Antiproliferative activity against teniposide-resistant CEM/VM1 after 72 hrs in presence of 0.4 uM laxaphycin A; assay type: functional, cell-based; details: Homo sapiens, CEM-VM1, 72 h; outline: as §1
# [42] = system: CCRF-CEM; experiment: Antiproliferative activity against drug-sensitive CCRF-CEM cells after 72 hrs in presence of 0.4 uM laxaphycin A; assay type: functional, cell-based; details: Homo sapiens; outline: as §1
# [43] = system: CEM-VM1; experiment: Interaction index, ratio of IC50 for CEM/VM1 cells in presence of 0.2 uM laxaphycin A/IC50 for CEM/VM1 cells; assay type: functional, Homo sapiens
# [44] = system: L929; experiment: Cytotoxicity against mouse L929 cells after 48 hrs by Hoechst 33342 assay; assay type: cell-based; details: l929, 48 h; outline: as §3
# [45] = system: CEM-VM1; experiment: Interaction index, ratio of IC50 for CEM/VM1 cells in presence of 0.4 uM laxaphycin A/IC50 for CEM/VM1 cells; assay type: functional, Homo sapiens
# [46] = system: CEM-VM1; experiment: Antiproliferative activity against teniposide-resistant CEM/VM1 after 72 hrs in presence of 1 uM laxaphycin A; assay type: functional, cell-based; details: Homo sapiens, CEM-VM1, 72 h; outline: as §1
# [47] = system: DLD-1; experiment: Increase in cytotoxicity in human DLD1 cells at 2 uM after 48 hrs in presence of 1 uM laxaphycin A by RRT assay; assay type: cell-based; details: dld-1, 48 h; outline: as §2
# [48] = system: CEM-VM1; experiment: Antiproliferative activity against teniposide-resistant CEM/VM1 after 72 hrs in presence of 2 uM laxaphycin A; assay type: functional, cell-based; details: Homo sapiens, CEM-VM1, 72 h; outline: as §1
# [49] = system: CCRF-CEM; experiment: Interaction index, ratio of IC50 for CCRF-CEM cells in presence of 2 uM laxaphycin A/IC50 for CCRF-CEM cells; assay type: functional, Homo sapiens
smiles,measurement,setting,value
CCCCCCC[C@@H]1CC(=O)N[C@@H](C(C)C)C(=O)N[C@@H]([C@@H](O)C(C)C)C(=O)N[C@@H](C)C(=O)N[C@H]([C@@H](O)C(C)C)C(=O)N[C@@H](CCC(N)=O)C(=O)N(C)[C@@H]([C@@H](C)CC)C(=O)N[C@H]([C@@H](O)C(N)=O)C(=O)N[C@@H]([C@@H](C)O)C(=O)N2C[C@H](O)C[C@H]2C(=O)N[C@H](CC(C)C)C(=O)N[C@@H]([C@@H](C)O)C(=O)N1 [LAXAPHYCIN B3],Ratio IC50,[1],1
same,Ratio IC50,[2],0.9
same,IC50,[3],1500 nM
same,IC50,[4],1450 nM
same,IC50,[5],1350 nM
CCCCCCC[C@@H]1CC(=O)N[C@@H](C(C)C)C(=O)N[C@@H]([C@@H](O)C(C)C)C(=O)N[C@@H](C)C(=O)N[C@H]([C@@H](O)C(C)C)C(=O)N[C@@H](CCC(N)=O)C(=O)N(C)[C@@H]([C@@H](C)CC)C(=O)N[C@H]([C@@H](O)C(N)=O)C(=O)N[C@@H]([C@@H](C)O)C(=O)N2CCC[C@H]2C(=O)N[C@H](CC(C)C)C(=O)N[C@@H]([C@@H](C)O)C(=O)N1 [LAXAPHYCIN B],Ratio IC50,[6],0.32
same,IC50,[7],330 nM
same,Activity,[8],Dose-dependent effect
same,Activity,[9],Dose-dependent effect
same,IC50,[10],800 nM
same,Activity,[11],Dose-dependent effect
same,Ratio IC50,[12],0.56
same,IC50,[13],720 nM
same,Ratio IC50,[14],0.35
same,IC50,[15],350 nM
same,Ratio IC50,[1],1.2
same,IC50,[16],410 nM
same,Ratio IC50,[17],0.3
same,IC50,[18],300 nM
same,Ratio IC50,[2],0.9
same,Ratio IC50,[19],0.9
same,Activity,[20],Dose-dependent effect
same,Activity,[21],Dose-dependent effect
same,IC50,[3],1110 nM
same,Activity,[22],Active
same,IC50,[23],1000 nM
same,Ratio IC50,[24],0.45
same,Ratio IC50,[25],0.56
same,Activity,[26],Dose-dependent effect
same,IC50,[27],920 nM
same,Ratio IC50,[28],0.41
same,IC50,[29],620 nM
same,IC50,[30],400 nM
same,IC50,[31],580 nM
same,Activity,[32],Dose-dependent effect
same,IC50,[33],500 nM
same,Activity,[34],Dose-dependent effect
same,Activity,[35],Dose-dependent effect
same,Ratio IC50,[36],0.32
same,Activity,[37],90%
same,IC50,[4],1370 nM
same,IC50,[38],570 nM
same,Activity,[39],Active
same,IC50,[40],360 nM
same,IC50,[41],600 nM
same,IC50,[42],500 nM
same,Ratio IC50,[43],0.53
same,IC50,[5],1020 nM
same,Activity,[44],Dose-dependent effect
same,Ratio IC50,[45],0.44
same,IC50,[46],430 nM
same,Activity,[47],Active
same,IC50,[48],410 nM
same,Ratio IC50,[49],0.32
